In ChEMBL document CHEMBL3108700, “Designing anti-inflammatory drugs from parasitic worms: a synthetic small molecule analogue of the Acanthocheilonema viteae product ES-62 prevents development of collagen-induced arthritis” (J Med Chem, 2013):
The source made the active and inactive calls. Unless noted, no cut-off for these calls is given here.

Columns and labels:
[1] = target: T1, Toll-like receptor 9 (Mus musculus) (UniProt Q9EQU3); assay: Inhibition of TLR9-mediated NFkappaB p65 activation in CpG-stimulated BALB/c mouse BMDM at 5 ug/ml preincubated for 18 hrs followed by CpG challenge measured after 1 hr by TransAM ELISA
T1 sequence (whole entry): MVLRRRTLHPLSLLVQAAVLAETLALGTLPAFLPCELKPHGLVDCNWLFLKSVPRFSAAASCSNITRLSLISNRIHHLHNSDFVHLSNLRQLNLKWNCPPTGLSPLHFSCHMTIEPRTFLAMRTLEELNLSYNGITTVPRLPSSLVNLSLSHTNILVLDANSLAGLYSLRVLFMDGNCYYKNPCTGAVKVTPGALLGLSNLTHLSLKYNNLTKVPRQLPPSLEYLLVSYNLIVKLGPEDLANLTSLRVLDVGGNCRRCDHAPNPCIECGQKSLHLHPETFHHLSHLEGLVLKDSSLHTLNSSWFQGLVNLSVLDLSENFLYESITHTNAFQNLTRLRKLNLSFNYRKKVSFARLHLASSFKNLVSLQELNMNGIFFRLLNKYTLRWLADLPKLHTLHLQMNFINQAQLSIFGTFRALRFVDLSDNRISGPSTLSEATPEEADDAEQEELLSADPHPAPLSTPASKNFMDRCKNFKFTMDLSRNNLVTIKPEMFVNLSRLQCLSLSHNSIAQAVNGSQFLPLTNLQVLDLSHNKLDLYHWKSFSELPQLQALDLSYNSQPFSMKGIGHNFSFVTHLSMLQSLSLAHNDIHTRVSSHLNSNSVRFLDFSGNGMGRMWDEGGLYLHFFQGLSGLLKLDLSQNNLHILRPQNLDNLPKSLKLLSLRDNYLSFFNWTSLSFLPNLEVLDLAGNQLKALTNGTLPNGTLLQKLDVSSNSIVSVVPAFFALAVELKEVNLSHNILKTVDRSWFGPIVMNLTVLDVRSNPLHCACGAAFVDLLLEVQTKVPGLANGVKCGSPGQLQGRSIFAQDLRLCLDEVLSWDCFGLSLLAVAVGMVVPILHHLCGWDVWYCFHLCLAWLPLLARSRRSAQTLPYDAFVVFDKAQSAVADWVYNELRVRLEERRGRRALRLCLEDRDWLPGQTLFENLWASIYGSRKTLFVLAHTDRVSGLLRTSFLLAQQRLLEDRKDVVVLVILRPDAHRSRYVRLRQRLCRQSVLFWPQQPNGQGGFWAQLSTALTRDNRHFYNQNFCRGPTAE
Method in brief: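 Bone marrow macrophages (4 × 10^6/well) had their medium changed after 24 h, were pretreated with compounds at 5 μg/mL for 18 h, then stimulated for 1 h with 100 ng/mL LPS, 10 ng/mL BLP or 1 μM CpG. Activated NFκB p65 in nuclear extracts was measured by TransAM ELISA in duplicate.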

[2] = Cytotoxicity against LPS-stimulated BALB/c mouse BMDM assessed as loss of cell viability at 5 ug/mL preincubated for 18 hrs followed by LPS challenge measured after 24 hrs by 7-AAD staining-based flow cytometric analysis
Method in brief: (§1)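 BALB/c bone marrow macrophages (2 × 10^5/well) were rested 24 h in complete RPMI, then given 5 μg/mL compound for 18 h. Cells were stained with 7-AAD for 10 min on ice and the dead fraction read by flow cytometry. One experiment is representative of two.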

[3] = target: T2, Toll-like receptor 4 (Mus musculus) (UniProt Q9QUK6); assay: Inhibition of TLR4 in ovalbumin pulsed C57BL/6 mouse BMDC co-cultured with OT-2 CD4+ T cells assessed as reduction of LPS-induced IL-17 production at 5 ug/mL after 3 days by ELISA; type: cell-based; settings: T-cell
T2 sequence (whole entry): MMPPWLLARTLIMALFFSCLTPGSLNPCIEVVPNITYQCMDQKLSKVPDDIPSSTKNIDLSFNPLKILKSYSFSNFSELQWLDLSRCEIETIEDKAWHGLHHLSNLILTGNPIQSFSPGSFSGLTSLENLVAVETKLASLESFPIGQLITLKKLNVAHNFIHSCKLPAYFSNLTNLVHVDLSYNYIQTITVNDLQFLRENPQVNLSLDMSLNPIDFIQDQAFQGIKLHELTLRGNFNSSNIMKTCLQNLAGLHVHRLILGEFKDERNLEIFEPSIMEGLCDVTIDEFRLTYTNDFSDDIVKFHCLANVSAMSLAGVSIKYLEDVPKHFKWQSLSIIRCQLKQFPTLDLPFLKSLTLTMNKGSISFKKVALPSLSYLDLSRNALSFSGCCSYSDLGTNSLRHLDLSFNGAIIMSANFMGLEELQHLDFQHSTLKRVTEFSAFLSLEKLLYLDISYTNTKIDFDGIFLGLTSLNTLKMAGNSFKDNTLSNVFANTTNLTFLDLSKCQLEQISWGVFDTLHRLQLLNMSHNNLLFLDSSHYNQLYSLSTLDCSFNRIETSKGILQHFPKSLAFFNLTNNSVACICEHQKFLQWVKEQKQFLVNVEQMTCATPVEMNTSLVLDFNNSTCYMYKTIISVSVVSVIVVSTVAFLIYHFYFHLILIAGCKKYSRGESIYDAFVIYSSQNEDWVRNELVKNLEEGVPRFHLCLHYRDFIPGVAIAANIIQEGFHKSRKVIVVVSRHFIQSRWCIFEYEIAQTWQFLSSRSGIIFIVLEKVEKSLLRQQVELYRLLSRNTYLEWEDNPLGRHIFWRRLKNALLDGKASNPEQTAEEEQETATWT
Method in brief: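 C57BL/6 bone marrow DCs ± compound (5 μg/mL) were treated ± LPS, pulsed with OVA peptide, and cocultured 3 days with naive OT-II CD4+ T cells. IL-17A was measured by ELISA. Responses were normalized to the LPS response at 10, 100 and 300 nM OVA. Values are mean ± SEM, pooled from four experiments.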

[4] = target: T2, Toll-like receptor 4 (Mus musculus); assay: Inhibition of TLR4 in BALB/c mouse BMDM assessed as downregulation of LPS-stimulated IL-6 level at 5 ug/ml preincubated for 18 hrs followed by LPS challenge measured after 24 hrs by ELISA relative to control
Method in brief: (§2)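 BALB/c male bone marrow macrophages were differentiated 7 days with L929 supernatant (≥99% CD11b+/F4/80+). Cells were plated at 2 × 10^5/well in triplicate, rested overnight, and given compounds at 5 μg/mL for 18 h. They were then stimulated with 100 ng/mL S. minnesota LPS, 10 ng/mL Pam3CSK4 (BLP) or 0.01 μM CpG for 24 h. Supernatant IL-12p40 and IL-6 were measured by ELISA (sensitivity 16 pg/mL).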

[5] = Cytotoxicity against BLP-stimulated BALB/c mouse BMDM assessed as loss of cell viability at 5 ug/mL preincubated for 18 hrs followed by BLP challenge measured after 24 hrs by 7-AAD staining-based flow cytometric analysis; method in brief: as §1
[6] = target: T2, Toll-like receptor 4 (Mus musculus); assay: Inhibition of TLR4 in BALB/c mouse BMDM assessed as reduction of LPS-stimulated IL-6 production at 5 ug/ml preincubated for 18 hrs followed by LPS challenge measured after 24 hrs by ELISA; method in brief: as §2

- inhibition [1]: Active
- inhibition [3]: Active
- inhibition [4]: Active
- inhibition [6]: Active
Structure (SMILES): CN(C)CCS(=O)(=O)Cc1ccc(Br)cc1
- Activity [2]: Non-toxic
- Activity [5]: Non-toxic
